Experiment [1] is described as follows: Vasodilative activity in isolated Sprague-Dawley rat mesenteric arterial ring assessed as reduction in KCl-induced contraction by wire myograph method. To be noted: Mesenteric artery. The experiment is classed as functional. Summed up: (§1)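 Isolated rat mesenteric arterial rings were precontracted with 60 mM KCl MOPS solution and then exposed to the compound. Relaxation was expressed as pEC50 and Emax (%), given as mean ± deviation. DMSO served as vehicle control and nitrendipine as reference.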

Experiment [2] is described as follows: Vasodilative activity in isolated Sprague-Dawley rat mesenteric arterial ring assessed as reduction in KCl-induced contraction by wire myograph method relative to control. It is filed as functional. To be noted: Mesenteric artery. An outline of the steps: as §1
Experiment [3] relates to Rattus norvegicus. Description: Antihypertensive activity in spontaneously hypertensive rat assessed as reduction in diastolic blood pressure at 2 mg/kg, po measured after 1 hr. The experiment is classed as functional, Artery. Summed up:
(§2)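 Oral dosing in spontaneously hypertensive rats, n = 8 per group. Vehicle was NMP/PEG400/H2O 1:7:2 at 5 ml/kg, and vehicle alone served as control. DBP and SBP (mmHg) were recorded before dosing (0 h) and 1 h after. The reported value is the reduction from the 0 h reading. Doses tested ranged from 0.5 to 8.0 mg/kg, with nitrendipine 2.0 mg/kg as positive drug.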

The test system of experiment [4] is Rattus norvegicus. Description: Antihypertensive activity in spontaneously hypertensive rat assessed as reduction in systolic blood pressure at 2 mg/kg, po measured after 1 hr. It is filed as functional, Artery. Summed up: as §2
Experiment [5] deals with Rattus norvegicus. In words: Antihypertensive activity in spontaneously hypertensive rat assessed as reduction in diastolic blood pressure at 4 mg/kg, po measured after 1 hr. The experiment is classed as functional, Artery. Summed up: as §2
Experiment [6] deals with Rattus norvegicus. Description: Antihypertensive activity in spontaneously hypertensive rat assessed as reduction in systolic blood pressure at 4 mg/kg, po measured after 1 hr. It is filed as functional, Artery. An outline of the steps:
as §2

Experiment [7] is described as follows: Vasodilative activity in isolated Sprague-Dawley rat mesenteric arterial ring assessed as reduction in phenylephrine-induced contraction at 1 to 10 uM pre-incubated for 30 mins before phenylephrine addition by wire myograph method. It is filed as functional. To be noted: Mesenteric artery. Summed up: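 Rat mesenteric artery segments were pretreated with compound at 10^-5 M or 10^-6 M for 30 min. Contraction induced by phenylephrine was then recorded.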

The test system of experiment [8] is Rattus norvegicus. Description: Antihypertensive activity in spontaneously hypertensive rat assessed as reduction in diastolic blood pressure at 0.5 mg/kg, po measured after 1 hr. It is filed as functional, Artery. Summed up:
as §2

In experiment [9] the test system is Rattus norvegicus. Description: Antihypertensive activity in spontaneously hypertensive rat assessed as reduction in diastolic blood pressure at 1 mg/kg, po measured after 1 hr. The experiment is classed as functional, Artery. Summed up:
as §2

Experiment [10] has as its system Rattus norvegicus. In words: Antihypertensive activity in spontaneously hypertensive rat assessed as reduction in diastolic blood pressure at 8 mg/kg, po measured after 1 hr. The experiment is classed as functional, Artery. Summed up:
as §2

Experiment [11] deals with Rattus norvegicus. Description: Antihypertensive activity in spontaneously hypertensive rat assessed as reduction in systolic blood pressure at 0.5 mg/kg, po measured after 1 hr. The experiment is classed as functional, Artery. Summed up:
as §2

Experiment [12] concerns Rattus norvegicus. Description: Antihypertensive activity in spontaneously hypertensive rat assessed as reduction in systolic blood pressure at 1 mg/kg, po measured after 1 hr. The experiment is classed as functional, Artery. Summed up: as §2
The test system of experiment [13] is Rattus norvegicus. Description: Antihypertensive activity in spontaneously hypertensive rat assessed as reduction in systolic blood pressure at 8 mg/kg, po measured after 1 hr. The experiment is classed as functional, Artery. An outline of the steps:
as §2

The test system of experiment [14] is Rattus norvegicus. Description: Antihypertensive activity in spontaneously hypertensive rat assessed as reduction in diastolic blood pressure at 4 mg/kg, po measured after 0.5 hrs. It is filed as functional, Artery. Summed up: (§3)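 Time course in spontaneously hypertensive rats given 4.0 mg/kg orally in NMP/PEG400/H2O 1:7:2 vehicle (5 ml/kg). A vehicle-only group was included. DBP and SBP were followed at successive times after dosing, and the reduction from the pre-dose blood pressure was reported.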

Experiment [15] deals with Rattus norvegicus. Description: Antihypertensive activity in spontaneously hypertensive rat assessed as reduction in diastolic blood pressure at 4 mg/kg, po measured after 2 hrs. The experiment is classed as functional, Artery. Summed up: as §3
Experiment [16] deals with Rattus norvegicus. Description: Antihypertensive activity in spontaneously hypertensive rat assessed as reduction in diastolic blood pressure at 4 mg/kg, po measured after 4 hrs. The experiment is classed as functional, Artery. Summed up:
as §3

Experiment [17] concerns Rattus norvegicus. In words: Antihypertensive activity in spontaneously hypertensive rat assessed as reduction in diastolic blood pressure at 4 mg/kg, po measured after 6 hrs. The experiment is classed as functional, Artery. An outline of the steps:
as §3

Experiment [18] concerns Rattus norvegicus. Description: Antihypertensive activity in spontaneously hypertensive rat assessed as reduction in diastolic blood pressure at 4 mg/kg, po measured after 8 hrs. The experiment is classed as functional, Artery. Summed up: as §3
The subject of experiment [19] is Rattus norvegicus. Description: Antihypertensive activity in spontaneously hypertensive rat assessed as reduction in systolic blood pressure at 4 mg/kg, po measured after 0.5 hrs. It is filed as functional, Artery. Summed up:
as §3

The subject of experiment [20] is Rattus norvegicus. In words: Antihypertensive activity in spontaneously hypertensive rat assessed as reduction in systolic blood pressure at 4 mg/kg, po measured after 2 hrs. It is filed as functional, Artery. An outline of the steps: as §3
Experiment [21] concerns Rattus norvegicus. In words: Antihypertensive activity in spontaneously hypertensive rat assessed as reduction in systolic blood pressure at 4 mg/kg, po measured after 4 hrs. It is filed as functional, Artery. An outline of the steps:
as §3

The test system of experiment [22] is Rattus norvegicus. Description: Antihypertensive activity in spontaneously hypertensive rat assessed as reduction in systolic blood pressure at 4 mg/kg, po measured after 6 hrs. It is filed as functional, Artery. Summed up:
as §3

In experiment [23] the test system is Rattus norvegicus. Description: Antihypertensive activity in spontaneously hypertensive rat assessed as reduction in systolic blood pressure at 4 mg/kg, po measured after 8 hrs. The experiment is classed as functional, Artery. Summed up: as §3
Experiment [24] concerns Rattus norvegicus. Description: Antihypertensive activity in orally dosed spontaneously hypertensive rat assessed as reduction in systolic blood pressure. The experiment is classed as functional, organism-based. To be noted: Artery. Summed up:
as §2

The test system of experiment [25] is Rattus norvegicus. In words: Antihypertensive activity in orally dosed spontaneously hypertensive rat assessed as reduction in diastolic blood pressure. The experiment is classed as functional, organism-based. To be noted: Artery. An outline of the steps:
as §2

The source made the active and inactive calls. The rule behind the calls is not given here.

The results in this text go back to ChEMBL document CHEMBL3352311, “Discovery of novel 3-benzylquinazolin-4(3H)-ones as potent vasodilative agents” (Bioorg Med Chem Lett, 2014).

`O=c1c2ccc(Cl)cc2ncn1Cc1ccc(F)cc1`: in [1], the EC50 was 63.1 µM. Also, the maximal effect (Emax) in [2] worked out at 101%.
With `COc1ccc(COc2ccc(Cn3cnc4cc(OC)c(OC)cc4c3=O)cc2OC)cc1OC`, the half-maximal effective concentration (EC50) in experiment [1] was 3.16 µM. For the same molecule, in experiment [2], the Emax was 99.7%.
In the case of `COc1cc2ncn(Cc3ccc(C#N)cc3)c(=O)c2cc1OC`, the half-maximal effective concentration (EC50) in experiment [1] is 50.1 µM. In [2], the Emax was found to be 85.6%.
In the same order, the values of `COc1cc2ncn(Cc3ccccc3Cl)c(=O)c2cc1OC` are 39.8 µM and 98.3%.
For `COc1cc2ncn(Cc3ccc(OCc4cccnc4)c(OC)c3)c(=O)c2cc1OC` the same measures were 0.631 µM and 98.4%.
Turning to `COc1cc2ncn(Cc3ccc(F)cc3)c(=O)c2cc1OC`, the half-maximal effective concentration (EC50) in experiment [1] is 25.1 µM. Further, the Emax in experiment [2] was 97.8%.
Consider `COc1cc2ncn(Cc3ccc(OCc4cccc(F)c4)c(OC)c3)c(=O)c2cc1OC`, for which the half-maximal effective concentration (EC50) in experiment [1] was 1 µM. Besides, in experiment [2], the maximal effect (Emax) was found to be 99.6%.
Consider `COc1cc(Cn2cnc3cc(OC)c(OC)cc3c2=O)ccc1O`, for which the EC50 in experiment [1] was 31.6 µM. Besides, the Emax in experiment [2] is 87.6%.
`COc1ccc(Cn2cnc3cc(F)ccc3c2=O)cc1`: the EC50 in experiment [1] was 79.4 µM. Also, the maximum response (Emax) in [2] is 87.7%.
For `COc1cc2ncn(Cc3ccc([N+](=O)[O-])cc3)c(=O)c2cc1OC` the same measures were 63.1 µM and 86.2%.
For the molecule `COc1cc2ncn(Cc3ccc4c(c3)OCO4)c(=O)c2cc1OC`, the EC50 in experiment [1] was 7.94 µM. For the same molecule, in [2], the Emax is 98.6%.
Take `CCOC(=O)C1=C(C)NC(C)=C(C(=O)OC)C1c1cccc([N+](=O)[O-])c1` (stereo unspecified) [NITRENDIPINE]: the EC50 in experiment [1] is 0.00398 µM. Also, the Emax in [2] was 104%. The Activity was determined as 30 mmHg in experiment [3] and 51 mmHg in [4].
In the case of `COc1cc2ncn(Cc3cc(OC)c(OC)c(OC)c3)c(=O)c2cc1OC`, the EC50 in [1] is 0.501 µM. Also, the Emax in experiment [2] was determined as 104%.
For `COc1cc2ncn(Cc3ccc(OCc4ccc(Cl)cc4Cl)c(OC)c3)c(=O)c2cc1OC` the same measures were 12.6 µM and 97.8%.
For `COc1cc2ncn(Cc3ccc(OC)c(OCc4ccccc4)c3)c(=O)c2cc1OC` the same measures were 31.6 µM and 95%.
Consider `COc1cc2ncn(Cc3ccc(OCc4ccncc4)c(OC)c3)c(=O)c2cc1OC`, for which the 50% effective concentration (EC50) in experiment [1] is 20 µM. Also, the maximal response (Emax) in experiment [2] turned out to be 93.5%.
Consider `COc1cc2ncn(Cc3ccc(OCc4ccc(F)cc4)cc3)c(=O)c2cc1OC`, for which the EC50 in experiment [1] was 100 µM. Besides, the Emax in experiment [2] was found to be 50.3%.
Turning to `COc1cc2ncn(Cc3ccc(OCc4ccccc4)c(OC)c3)c(=O)c2cc1OC`, the EC50 in experiment [1] was 0.398 µM. Besides, the maximal response (Emax) in experiment [2] came to 103%. Moreover, the Activity in experiment [5] is 19 mmHg; in experiment [6], 48 mmHg. Besides, the outcome in experiment [7] was Active.
With `COc1ccc(Cn2cnc3cc4c(cc3c2=O)OCO4)cc1`, the half-maximal effective concentration (EC50) in experiment [1] is 20 µM. In [2], the maximal effect (Emax) worked out at 101%.
With `COc1ccc(Cn2cnc3cc(Cl)ccc3c2=O)cc1`, in experiment [1], the concentration for a half-maximal effect (EC50) is 50.1 µM. In addition, in [2], the maximal effect (Emax) worked out at 97%.
As to `COc1cc2ncn(Cc3ccc(OCc4ccc(F)cc4)c(OC)c3)c(=O)c2cc1OC`, in experiment [1], the half-maximal effective concentration (EC50) is 0.251 µM. The Emax in [2] is 103%. Besides, the Activity in experiment [5] amounted to 34 mmHg; in experiment [3], 18 mmHg; in experiment [6], 60 mmHg; in experiment [4], 41 mmHg; in [8] it was 9 mmHg; in experiment [9], 15 mmHg. The Activity in experiment [10] was 43 mmHg; in experiment [11], 12 mmHg; in experiment [12], 28 mmHg; in experiment [13], 64 mmHg; in experiment [14], 20 mmHg; in experiment [15], 23 mmHg. Besides, the Activity in experiment [16] was determined as 17 mmHg; in experiment [17], 10 mmHg; in experiment [18] it was 0 mmHg; in experiment [19], 46 mmHg; in experiment [20], 42 mmHg; in [21], 36 mmHg. Moreover, the Activity in [22] is 21 mmHg; in experiment [23] it was 2 mmHg; in experiment [24], “Dose-dependent effect”; in [25] it was “Dose-dependent effect”. In addition, the result in experiment [7] was Active.
`COc1ccc(-n2cnc3cc(OC)c(OC)cc3c2=O)cc1`: the EC50 in experiment [1] was 63.1 µM. Besides, the maximal effect (Emax) in experiment [2] turned out to be 96.3%.
As for `COc1cc2ncn(Cc3ccccc3)c(=O)c2cc1OC`, the EC50 in experiment [1] was 39.8 µM. The Emax in experiment [2] turned out to be 98.2%.
In the same order, the values of `COc1ccc(Cn2cnc3cc(OC)c(OC)cc3c2=O)cc1` are 25.1 µM and 100%.
As to `O=c1c2ccc(F)cc2ncn1Cc1ccc(F)cc1`, in experiment [1], the 50% effective concentration (EC50) was 100 µM. Further, the Emax in experiment [2] amounted to 78.3%.
Turning to `COc1cc2ncn(Cc3ccccc3C)c(=O)c2cc1OC`, in experiment [1], the EC50 was 31.6 µM. The Emax in [2] amounted to 97.3%.
For `COc1cc2ncn(Cc3ccc(OCc4ccc(F)cc4)c(F)c3)c(=O)c2cc1OC` the same measures were 7.94 µM and 99.1%.
As for `O=c1c2cc(Br)ccc2ncn1Cc1ccc(F)cc1`, the concentration giving a half-maximal response (EC50) in [1] was 50.1 µM. In addition, the maximum response (Emax) in [2] was found to be 96.4%.
Regarding `COc1cc2ncn(Cc3ccc(OCc4ccc(F)cc4)c(Cl)c3)c(=O)c2cc1OC`, in experiment [1], the EC50 is 10 µM. Further, the Emax in [2] came to 98.9%.

Usually EC50 stands for the midpoint of the concentration-response curve. In general, Emax refers to the greatest response seen or fitted, relative to the assay's reference.
